Screens (PubChem BioAssay)
Apaf1 inhib = blocks human Apaf-1 apoptosome activity | O14727 | reconstituted apoptosome caspase-3 activity, DEVD-Rh110 fluorescence | inhibition, % at 20 µM | 0.71% of 330,000 active | AID 489030; active means inhibition of at least 40% at 20 µM;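 further: plate controls were DMSO wells for no effect and DEVD-CHO caspase inhibitor wells for full effect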
Target sequence (O14727 whole entry, looked up): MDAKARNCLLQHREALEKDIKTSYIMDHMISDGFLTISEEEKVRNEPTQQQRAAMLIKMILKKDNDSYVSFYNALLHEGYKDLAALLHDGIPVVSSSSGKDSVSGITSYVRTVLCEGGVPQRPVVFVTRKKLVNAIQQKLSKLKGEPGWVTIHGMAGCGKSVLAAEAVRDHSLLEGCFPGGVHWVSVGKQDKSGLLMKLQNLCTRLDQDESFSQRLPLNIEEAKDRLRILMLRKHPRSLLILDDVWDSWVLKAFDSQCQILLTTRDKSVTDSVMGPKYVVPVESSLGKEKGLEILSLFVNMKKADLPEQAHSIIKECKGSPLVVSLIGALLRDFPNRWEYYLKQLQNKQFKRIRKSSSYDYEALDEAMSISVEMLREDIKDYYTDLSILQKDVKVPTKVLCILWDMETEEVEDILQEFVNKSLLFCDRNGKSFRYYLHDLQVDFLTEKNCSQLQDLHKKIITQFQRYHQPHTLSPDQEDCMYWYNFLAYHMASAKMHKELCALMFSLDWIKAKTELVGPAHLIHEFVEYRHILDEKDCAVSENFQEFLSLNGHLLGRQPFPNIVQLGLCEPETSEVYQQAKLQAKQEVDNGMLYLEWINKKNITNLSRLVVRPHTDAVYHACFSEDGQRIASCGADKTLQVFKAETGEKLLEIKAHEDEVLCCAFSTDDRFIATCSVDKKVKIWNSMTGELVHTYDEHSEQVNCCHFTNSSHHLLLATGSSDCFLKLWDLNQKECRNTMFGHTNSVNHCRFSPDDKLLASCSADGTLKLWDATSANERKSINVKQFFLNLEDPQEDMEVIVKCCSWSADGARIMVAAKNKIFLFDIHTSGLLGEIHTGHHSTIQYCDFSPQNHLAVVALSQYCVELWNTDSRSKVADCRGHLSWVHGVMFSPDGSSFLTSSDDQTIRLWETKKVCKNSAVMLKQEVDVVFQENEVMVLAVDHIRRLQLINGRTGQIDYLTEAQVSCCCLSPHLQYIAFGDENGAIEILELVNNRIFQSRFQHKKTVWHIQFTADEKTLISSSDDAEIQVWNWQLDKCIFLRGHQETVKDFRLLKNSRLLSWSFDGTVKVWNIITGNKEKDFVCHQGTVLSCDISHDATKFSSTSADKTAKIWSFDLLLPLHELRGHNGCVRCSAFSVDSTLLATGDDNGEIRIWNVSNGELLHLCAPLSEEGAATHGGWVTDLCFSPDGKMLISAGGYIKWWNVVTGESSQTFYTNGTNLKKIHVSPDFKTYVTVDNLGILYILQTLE
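Assay system: Apoptosome proteins | Medium: pH 7.5 Hepes buffer with CHAPS, BSA, DTT | Also added: Cytochrome c and DEVD-Rh110 substrate | Times: 30 min plus 50 min, RT | Detection: Rhodamine 110 fluorescence at Ex 480/Em 540 nm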
PAD4 inh = blocks human protein arginine deiminase 4; Q9UM07; recombinant PAD4, RCA probe fluorescence polarization; inhibition, % at 6.36 µM; 0.41% of 330,000 active;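 active means percent inhibition above a cutoff equal to the mean of all tested compounds plus 3 SD, cut at about 15% in these data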;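 further: 0% = PAD4 with RCA probe and DMSO and 100% = probe without PAD4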
TDP2 absorb = TDP2 (human) inhibition, absorbance primary screen; inhibition, % at 12.8 µM; 0.34% of 370,000 active; recombinant TDP2, T5PNP hydrolysis, p-nitrophenol absorbance 415 nm;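 active means inhibition above the mean of all tested compounds plus 3 SD, set per campaign, cut at about 25% in these data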;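 further: 0% = DMSO with enzyme and 100% = buffer with substrate but no TDP2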
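Incubation: 2 h at 37 °C; Test system: recombinant human TDP2; Quantity: enzyme 120 nM; Read-out basis: percent inhibition; Medium: 50 mM Tris-HCl pH 7.5 with Mg2+, KCl, DTT, BSA; Repeats: single replicate; Compound: 12.8 µM single point, 1% DMSO; Signal: epi absorbance; Reagent: 5 mM T5PNP chromogenic substrate; Benchmarks: no-enzyme high, DMSO-plus-enzyme low.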
GSTO1 counter = GSTO1 inhibition, counter-screen for RBBP9 inhibitors; recombinant GSTO1, activity-based probe fluorescence polarization; inhibition, % at 5.96 µM; 1.1% of 300,000 active; AID 1974; P78417;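 active means inhibition above the campaign mean inhibition plus 3 SD, cut at about 35% in these data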;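 further: 0% = GSTO1-1 with DMSO and 100% = wells lacking GSTO1-1 enzyme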
PRMT1 FP inh = inhibitors of human PRMT1. Q99873. recombinant PRMT1, activity-based probe fluorescence polarization. inhibition, % at 2.79 µM. 1.3% of 370,000 active;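 active means inhibition above about 21% made by adding two undisclosed values, limit read from the data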
PAD4 FP conf = confirmation of human PAD4 inhibitors. shares compounds with PAD4 inh. recombinant PAD4, RCA probe fluorescence polarization. inhibition, % at 6.36 µM. 28% of 1,200 active;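 active means mean inhibition across replicates above the hit cutoff set by the earlier primary screen, cut at about 15% in these data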;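 further: inhibitors block active-site labeling by the probe so polarization falls; 0% = PAD4 with probe and DMSO and 100% = probe without PAD4 enzyme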
The depositor's hits bear a star; . = no result shown. Shown are actives, neighbours in structure and some others; about 2.6% of the full set was active somewhere.

SMILES | Apaf1 inhib | PAD4 inh | TDP2 absorb | GSTO1 counter | PRMT1 FP inh | PAD4 FP conf
Cc1oc2cc(O)ccc2c(=O)c1-c1nncn1-c1ccccc1 | 2.3 | 18.0* | -2.1 | 6.9 | 52.3* | 15.7*
CCCCC1OC(CCc2ccccc2)CC2=C1C(=O)OC(C)(C)O2 (stereo unspecified) | . | . | -4.8 | . | -1.0 | .
C#CCNC(=O)C[C@H]1C[C@@]2(C(=O)OC)C(=C[C@H](C(C)C)O[C@@H]2C2CC2)N(Cc2ccc3c(c2)OCO3)C1=O | . | . | -4.6 | . | -1.8 | .
CC1=C(C#N)C(=O)OC(C)(C)C1 | -3.6 | 47.5* | -2.3 | 7.1 | 19.6 | 15.4*
CC1(c2ccc([N+](=O)[O-])cc2)Nc2ccccc2S1 (stereo unspecified) | 14.9 | 17.1* | 2.0 | 5.2 | 45.1* | 2.1
COc1ccc(O)c(C2(O)C(=O)c3ccccc3C2=O)c1 | -11.0 | -0.4 | 4.3 | -6.0 | 0.9 | .
CC(C)[C@H](N)c1nnc(SCC(=O)c2ccc(Cl)cc2)o1 | -17.4 | 15.4* | -6.0 | 23.8 | 0.7 | 3.4
CCN(CC)c1nc(N)nc(NS(=O)(=O)c2ccc(Cl)cc2)n1 | 0.6 | 27.0* | 2.7 | 7.1 | 1.2 | 3.8
Cc1ccc(S(=O)(=O)Nc2ccc3oc(=O)sc3c2)c(C)c1 | 15.9 | 21.9* | 1.0 | 14.4 | 58.7* | 7.4
Cc1nnc(N/N=C/c2ccc(O)c([N+](=O)[O-])c2)[nH]c1=O | -0.4 | -6.8 | -11.5 | 7.8 | 2.0 | .
COc1ccccc1N1C(=O)CC(Nc2ccc(N3CCOCC3)cc2)C1=O (stereo unspecified) | 5.7 | 24.0* | 10.9 | 4.8 | 21.8* | 1.7
COc1cccc(CN(C)C(=O)c2cccc(S(=O)(=O)Nc3cccc(C)c3)c2)c1OC | . | . | -12.1 | . | 1.2 | .
CCCCCN1N=C(C)CC1=O | 6.7 | 22.4* | 24.3 | 29.7 | -1.7 | -1.1
Cc1ccc(C(=O)NCCCNC(=O)c2ccccc2C)cn1 | 2.0 | 1.8 | 2.0 | 9.2 | 0.6 | .
COC(=O)c1cnn(-c2ccccc2)c1C(OC)OC | -14.1 | 17.9* | 1.3 | -1.0 | -6.7 | 2.3
COc1ccc(SC[C@H](Cc2ccccc2)N2CC[C@@H](C(C)(C)C)CCC2=O)cc1 | 24.6 | -1.3 | 6.3 | . | 14.2 | .
O=C(CSc1nncc2ccccc12)N1CCCCC1 | 6.0 | 17.0* | 2.1 | 2.9 | 1.7 | 3.7
CCN(CC)C(=O)CC[C@H]1CC[C@]2(CCCN(c3ccccc3)C2)O1 | . | . | -6.1 | . | -5.5 | .
O=C(CS)Nc1ccc2ccccc2c1 | . | 28.2* | 13.4 | 2.5 | 12.5 | 8.9
Cc1cccc(Nc2ncnc(N)c2[N+](=O)[O-])n1 | 2.3 | -1.9 | -5.6 | 2.8 | -2.1 | .
COc1ncnc2c1NC1=C(S2)C(=NCCC(=O)O)CC(C)(C)C1 | 7.0 | 19.7* | 5.1 | 2.9 | 27.8* | 24.1*
O=C(OCC#CCSc1nnc(-c2cccc3ccccc23)o1)c1ccc(F)c(F)c1 | . | . | 2.4 | . | 0.0 | .
CC/C(=C\C(=O)c1ccncc1)Nc1ccc(O)cc1 | -3.6 | 77.3* | 14.2 | 9.7 | 15.5 | -5.4
c1ccc(C2=NNC(=NC3CC3)SC2)cc1 | 1.3 | 22.2* | 0.7 | 1.7 | 64.8* | 1.3
FC(F)(F)Oc1ccc(Cn2ccc3ccc(-c4ccc5ccn(Cc6ccc(OC(F)(F)F)cc6)c5c4)cc32)cc1 | . | . | 3.6 | . | 2.0 | .
SMILES | Apaf1 inhib | PAD4 inh | TDP2 absorb | GSTO1 counter | PRMT1 FP inh | PAD4 FP conf
Cc1ccc(NC(=O)CSc2nncc3ccccc23)cc1 | -2.4 | 16.5* | -4.3 | 7.3 | -0.1 | 9.8
COc1cc(NC(=O)c2cc(C)nc3ccccc23)cc(OC)c1OC | -3.3 | 28.5* | -0.7 | 10.3 | -1.5 | 4.6
O=C(CSC1CC(=O)N(c2ccc(C(=O)O)cc2)C1=O)Nc1ccc2ccccc2c1 (stereo unspecified) | 11.9 | 2.6 | -1.9 | 0.0 | 19.5 | .
CS(=O)(=O)c1ccc(C(=O)Nc2cccc(-c3nc4ccccc4[nH]3)c2)cc1 | 6.1 | 28.0* | -8.2 | -14.1 | 5.2 | 12.8
Cc1nnc(NC(=O)c2cc(-c3ccncc3)nc3c(C)cccc23)s1 | 2.2 | -1.0 | 4.7 | -11.0 | 0.8 | .
NC(=O)c1ccsc1NC(=O)COC(=O)Cc1ccccc1[N+](=O)[O-] | . | . | 4.8 | . | 2.5 | .
O=C1CC(Nc2ccc(N3CCOCC3)cc2)C(=O)N1Cc1ccccc1 (stereo unspecified) | 15.7 | 35.5* | 15.0 | 31.9 | 12.3 | -1.1
Cc1ccc(C(=O)Nc2nc3ccccc3c(=O)s2)cc1 | -9.9 | 15.0* | 5.9 | 7.4 | 59.3* | -4.0
Cc1onc(C(=O)N2CCOCC2)c1[N+](=O)[O-] | -8.8 | 21.8* | -1.0 | -0.7 | 2.7 | 19.2*
COC(=O)[C@@]12C[C@@H](CC(=O)NCC3CCCCC3)C(=O)N(Cc3ccc4c(c3)OCO4)C1=CCC(C)(C)C2 | . | . | -3.4 | . | -2.4 | .
COC/C=C/C1=CC2=CC(=O)C(C)(OC(=O)c3cnc4ccccc4n3)C(=O)C2=CN1CC(C)C (stereo unspecified) | 41.1* | 19.4* | . | 32.0 | . | -1.3
Cc1cccc(C(=O)O/N=C(\N)Cc2cccc3ccccc23)c1 | 12.7 | 34.3* | . | -2.9 | . | 3.5
O=C1CCCN1CCCNS(=O)(=O)c1ccc(F)c(F)c1 | 0.6 | 1.9 | 3.8 | 4.6 | -0.8 | .
CCOc1ccc(Nc2ccc([N+](=O)[O-])c3nonc23)cc1 | 7.9 | -8.9 | 4.4 | 16.9 | 0.0 | .
CC[C@]12c3[nH]c4cc(-c5ccco5)ccc4c3CCN1C(=O)[C@@H](CC(=O)NC(C)(C)C)C[C@@H]2C(=O)N1CCN(C(=O)c2ccco2)CC1 | 11.6 | -3.1 | -2.1 | . | 2.5 | .
O=C(O)c1ccccc1SSc1ccccc1C(=O)O | 12.7 | 45.2* | -9.7 | 19.2 | 8.1 | 38.0*
Nc1ccccc1O | 7.3 | 15.5* | . | . | . | -0.3
CC1CC2(C)Oc3ccccc3CC2C(C)C1CNCCCN(C)C (stereo unspecified) | 7.6 | -5.3 | -15.2 | -3.9 | -1.0 | .
O=S(=O)(CCSc1nc2ccccc2o1)c1nc2ccccc2s1 | 8.7 | 17.4* | -3.8 | -4.3 | -2.2 | 15.8*
O=C(NCCCN1CCOCC1)c1cc2c([nH]c3ccccc32)c(-c2cccc(Br)c2)n1 | 33.5 | 46.1* | 7.4 | -16.8 | -2.4 | 31.1*
CCN1C=C(Cc2ccc(OC)cc2)C2=C(C1)C(c1ccc(OC)cc1)C(C#N)=C(N)O2 (stereo unspecified) | 7.8 | 41.7* | 0.9 | 2.9 | 3.2 | 3.5
CCC1Nc2ncnc(N3CCN(c4ccccn4)CC3)c2N(Cc2ccc(Cl)cc2)C1=O (stereo unspecified) | 10.3 | -2.4 | 6.9 | 7.5 | 0.0 | .
Nn1c(SCC(=O)Nc2nc3ccccc3s2)nncc1=O | -10.1 | 21.8* | 7.7 | 16.6 | -0.5 | 38.7*
Cc1nc(SCC(=O)c2ccccc2)[nH]c(=O)c1Oc1ccc(Cl)cc1 | 1.9 | 20.7* | 6.0 | -2.1 | 0.7 | 3.3
O=C(OCC(=O)c1ccc[nH]1)c1ccc([N+](=O)[O-])cc1 | 8.7 | -5.0 | 6.1 | . | 1.2 | .
CN(C)c1cccc(O)c1 | -0.1 | 21.8* | 2.0 | . | 6.4 | 2.1
